Test results from ChEMBL document CHEMBL1914372, “Synthesis and preliminary biological evaluation of novel N-(3-aryl-1,2,4-triazol-5-yl) cinnamamide derivatives as potential antimycobacterial agents: an operational Topliss Tree approach” (Bioorg Med Chem Lett, 2011).
Converted amounts (≈) assume the structure as drawn.

What was measured:
[1] = Cytotoxicity against african green monkey Vero C1008 cells after 72 hrs by MTT assay; format: cell-based; settings: chlorocebus sabaeus
In short: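 Mammalian VERO C1008 cells were exposed to the compounds in microtitre plates, viability was read by MTT assay, and CC50 values were determined.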

[2] = tested on: Mycobacterium tuberculosis; assay: Antimycobacterial activity against Mycobacterium tuberculosis H37Rv after 7 days by resazurin based microdilution assay; format: functional; settings: 168 h
In short: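 M. tuberculosis H37Rv in resazurin microtitre assay (REMA) with two-fold serial dilutions of compound; isoniazid as reference drug. MIC taken as lowest concentration giving complete inhibition, read visually by colour change (blue stays blue without growth, turns pink with growth).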

Row | Structure (SMILES) | CC50 at 72 h [1] [µM] | MIC [2] [µM]
1 | O=C(/C=C/c1ccccc1)Nc1nnc(-c2ccccc2)[nH]1 | 1570 | 86.2 (≈ 25 µg/mL)
2 | O=C(/C=C/c1ccc(Cl)cc1)Nc1nnc(-c2ccccc2)[nH]1 | 1620 | 92.6 (≈ 30.1 µg/mL)
3 | COc1ccc(/C=C/C(=O)Nc2nnc(-c3ccccc3)[nH]2)cc1 | 1280 | 39.1 (≈ 12.5 µg/mL)
4 | Cc1ccc(/C=C/C(=O)Nc2nnc(-c3ccccc3)[nH]2)cc1 | 1760 | 82.2 (≈ 25 µg/mL)
5 | O=C(/C=C/c1ccc(O)cc1)Nc1nnc(-c2ccccc2)[nH]1 | 1850 | 40.8 (≈ 12.5 µg/mL)
6 | Nc1ccc(/C=C/C(=O)Nc2nnc(-c3ccccc3)[nH]2)cc1 | 1910 | 20.5 (≈ 6.26 µg/mL)
7 | O=C(/C=C/c1ccc2c(c1)COC2)Nc1nnc(-c2ccccc2)[nH]1 | 1820 | 18.8 (≈ 6.25 µg/mL)
8 | COc1ccc(/C=C/C(=O)Nc2nnc(-c3ccccc3)[nH]2)cc1OC | 1210 | 4.6 (≈ 1.61 µg/mL)
9 | O=C(/C=C/c1cccc(Cl)c1)Nc1nnc(-c2ccccc2)[nH]1 | 1470 | 38.6 (≈ 12.5 µg/mL)
10 | O=C(/C=C/c1cccc([N+](=O)[O-])c1)Nc1nnc(-c2ccccc2)[nH]1 | 1990 | 9.7 (≈ 3.25 µg/mL)
11 | O=C(/C=C/c1ccco1)Nc1nnc(-c2ccccc2)[nH]1 | 2180 | 11.6 (≈ 3.25 µg/mL)
12 | O=C(/C=C/c1ccc([N+](=O)[O-])s1)Nc1nnc(-c2ccccc2)[nH]1 | 1670 | 4.8 (≈ 1.64 µg/mL)
13 | C=C(C)COc1ccc(/C=C/C(=O)Nc2nnc(-c3ccccc3)[nH]2)cc1 | 1420 | 9 (≈ 3.24 µg/mL)
14 | O=C(/C=C/c1ccc(OC(F)(F)F)cc1)Nc1nnc(-c2ccccc2)[nH]1 | 1560 | 8.6 (≈ 3.22 µg/mL)
15 | NNC(=O)c1ccncc1 [ISONIAZID] | 1460 | 1.8 (≈ 0.247 µg/mL)
